Most compounds without a hit are left out; they make up all but 3% or so of the library.
Myeloid diff MLP: compounds promoting myeloid differentiation; calls only at 10 µM; actives 1% (n = 360,000); AID 624256; ER-HoxA9 myeloid progenitors, lysozyme-GFP differentiation, flow cytometry;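 active = normalized GFP-positive differentiation at or above the plate's own cutoff, the solvent-only control mean plus 3 SD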;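 note: cells exposed to compound for four days before flow analysis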
Granule exo inh: blocks lytic granule exocytosis. TALL-104 LAMP-1 surface exposure, flow cytometry; cells stimulated with thapsigargin and PMA. inhibition, % at 10 µM. actives 0.66% (n = 360,000). AID 651702;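 active = inhibition above about 55%, limit read from the data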
SENP1 FRET inh: SENP1 (human) catalytic domain inhibition; Q9P0U3; recombinant SENP1 catalytic domain, CyPet-SUMO1-YPet FRET cleavage; inhibition, % at 10 µM; actives 0.21% (n = 360,000);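 active = inhibition at least 30% at 10 µM, raw YFP signal under a set limit, fluorescence ratio 0.5 to 1.5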;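 note: 0% = enzyme with DMSO and 100% = no enzyme wells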
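material = recombinant human SENP1 catalytic domain, His6-tagged | quantity = 20 pM enzyme | reagent = 25 nM SUMO1 FRET substrate | compound dosing = 10 µM single point, 0.5% DMSO | timing = 50 min enzyme reaction, room temperature, light-protected | detection = FRET, CFP and YFP emission | control set = no-enzyme low, enzyme-DMSO high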
DSG3 Ab inh: human desmoglein-3 autoantibody binding inhibition; P32926; DSG3-coupled beads, scFv-anti-DSG3-GFP binding, flow cytometry; active compounds read low; binding (percent of control), % at 10 µM; actives 0.48% (n = 310,000); AID 588358;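 active = binding more than 3 SD below its plate's average and above zero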;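 note: hits lower antibody fragment binding to DSG3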
Target sequence (P32926 whole entry, looked up, the tested form may be a part): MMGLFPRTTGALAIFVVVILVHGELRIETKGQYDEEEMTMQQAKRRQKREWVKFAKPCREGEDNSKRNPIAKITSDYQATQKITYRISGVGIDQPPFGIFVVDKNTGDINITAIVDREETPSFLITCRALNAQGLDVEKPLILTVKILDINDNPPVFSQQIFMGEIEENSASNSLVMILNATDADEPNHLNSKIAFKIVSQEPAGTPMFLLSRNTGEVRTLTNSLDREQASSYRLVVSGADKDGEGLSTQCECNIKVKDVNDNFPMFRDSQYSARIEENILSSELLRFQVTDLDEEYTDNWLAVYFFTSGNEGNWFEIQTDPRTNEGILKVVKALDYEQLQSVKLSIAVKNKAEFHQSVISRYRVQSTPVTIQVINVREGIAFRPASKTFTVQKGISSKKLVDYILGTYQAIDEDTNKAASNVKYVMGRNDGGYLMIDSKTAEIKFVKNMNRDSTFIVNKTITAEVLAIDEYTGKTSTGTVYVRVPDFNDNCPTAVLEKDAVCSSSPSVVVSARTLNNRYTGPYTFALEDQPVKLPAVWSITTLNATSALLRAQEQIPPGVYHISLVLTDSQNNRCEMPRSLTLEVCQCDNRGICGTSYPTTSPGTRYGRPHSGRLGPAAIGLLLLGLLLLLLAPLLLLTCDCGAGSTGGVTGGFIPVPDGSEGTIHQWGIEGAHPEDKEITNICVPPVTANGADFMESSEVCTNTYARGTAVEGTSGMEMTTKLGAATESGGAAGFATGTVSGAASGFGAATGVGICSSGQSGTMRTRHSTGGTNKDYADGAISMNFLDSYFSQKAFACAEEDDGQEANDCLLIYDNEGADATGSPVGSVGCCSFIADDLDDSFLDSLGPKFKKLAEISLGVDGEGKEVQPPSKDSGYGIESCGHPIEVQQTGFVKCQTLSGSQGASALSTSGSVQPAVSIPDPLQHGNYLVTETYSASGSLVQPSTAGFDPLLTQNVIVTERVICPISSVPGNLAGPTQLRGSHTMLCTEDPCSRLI
H9c2 protect: protects H9c2 cardiomyocytes from peroxide injury; H2O2 injury protection, ATPLite, 2 h; protection from H2O2 cell death, % at 20 µM; actives 0.63% (n = 360,000); AID 588492;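 active = compounds giving at least 50% protection of heart cells from peroxide-induced death in the single-dose screen, raw or plate-pattern-corrected value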;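 note: 0% = DMSO wells with peroxide and 100% = DMSO wells without peroxide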
HNF4A DNA FP: change in binding of human HNF4 alpha to DNA; activity change, % at 10 µM; P41235; actives 0.3% (n = 360,000); HNF4a-FITC DNA binding, fluorescence polarization, 1 h; AID 1224865; in the data active = activity change above about 30%, passing the limit was not always enough
An asterisk follows results filed as active; i = inactive; ? = inconclusive; . = no result shown; + = active, no number.

SMILES | Myeloid diff MLP | Granule exo inh | SENP1 FRET inh | DSG3 Ab inh | H9c2 protect | HNF4A DNA FP
COc1ccc(N2CCN(S(=O)(=O)CCNC(=O)COc3ccccc3)CC2)cc1 | i | 1 | 3 | 109 | -3 | -2
COc1cccc(Nc2nc(-c3sc(N)nc3C)cs2)c1 | i | 4 | -14 | 94 | 63* | 8
COc1cc(C(=O)NCCc2ccc(F)cc2)ccc1OCC(=O)N1CCOCC1 | i | -2 | -2 | 86* | 7 | 1
CC(=O)Nc1ccc(C(=O)Cn2c3[n+](c4c(F)c(F)ccc42)CCCCC3)cc1 | i | -1 | 0 | 105 | 3 | 1
N#CCSc1ccccc1NC(=O)CN1C(=O)C2CC=CCC2C1=O (centres undefined) | + | 0 | 38 | 204 | 5 | 5
COC(=O)C1=CN(c2ccc(Oc3ccccc3)cc2)C(N)=C(C#N)C1c1ccc(-c2ccccc2)cc1 (centres undefined) | i | 11 | -15 | . | . | 7
CCOC(=O)C(C)N1C(=O)S/C(=C/c2ccc3c(c2)n(C)c(=O)n3C)C1=O (centres undefined) | i | 8 | -19 | 90 | 11 | 1
CC/C(=C\C1CCCCC1)C(NP(=O)(c1ccccc1)c1ccccc1)c1ccccc1 (centres undefined) | i | 59* | 3 | . | -9 | 0
Cc1cccc(C(C(=O)NC2CCCCC2)N(Cc2cccnc2)C(=O)c2csnn2)c1 (centres undefined) | i | 7 | -6 | 99 | 0 | 3
CCc1cc(=O)[nH]c(SCCc2ccccc2)n1 | i | 1 | 0 | 100 | 4 | 0
CC(C)Oc1ccc(Br)cc1/C=N\NC(N)=S | + | -5 | 1 | 111 | -5 | 2
Nc1c(C(=O)Nc2cccc(F)c2)nnn1-c1cccc(C(F)(F)F)c1 | . | -14 | -1 | 93* | -2 | 0
CCOC(=O)c1ccc(S(=O)(=O)Nc2cc(S(=O)(=O)N3CCOCC3)ccc2O)cc1 | i | 1 | 0 | . | 9 | 3
COc1ccc(/C=C2/SC(=O)NC2=O)cc1 | i | -2 | 0 | 103 | -3 | 2
CCCCOc1ccc(C2NC(=O)NC(C)=C2C(C)=O)cc1OCC (centres undefined) | i | -1 | 0 | 87 | -2 | 0
O=C(CCc1nc2ccccc2c(=O)[nH]1)Nc1ccc(N2CCCCC2)cc1 | i | 0 | -2 | 106 | 50* | -8
CCN(CC(=O)NCc1cccs1)C(=O)CCOc1ccccc1C | ? | 4 | -2 | 103 | -2 | -2
COc1ccc(/C=N\NC(=O)c2c(C)nc3ccc(Br)cn23)cc1 | ? | 14 | -2 | 71 | 60* | 4
O=C(/C=C/c1ccco1)N1CCc2ccccc21 | i | -2 | -2 | 102 | -24 | 0
Cc1ccc(OCC(=O)N/N=C\c2ccc(C)o2)c([N+](=O)[O-])c1 | + | 3 | -7 | 161 | -5 | 33
COc1cc(C(=O)N2CCN(S(=O)(=O)c3cccc(F)c3)CC2)ccc1OCC(=O)N1CCOCC1 | i | 2 | 1 | 87* | 4 | -6
Clc1nc(NCCc2ccccc2)c2cn[nH]c2n1 | i | 0 | -1 | 140 | -14 | 0
COc1ccc2o/c(=N/NC(=O)c3cccs3)c(C(N)=O)cc2c1 | i | 2 | -31 | 92 | 54* | 15
O=[N+]([O-])c1c(Nc2ccccn2)cc(Cl)c2nonc12 | ? | 97* | -2 | 110 | -16 | 16
COc1cc(C)ccc1S(=O)(=O)NC(=O)C1(C)CCN1C(=O)Cc1ccc(Cl)cc1Cl (centres undefined) | + | 12 | 1 | . | 5 | 0
Cc1cc(N2CC(C)OC(C)C2)nc2ccccc12 (centres undefined) | i | 0 | 1 | 101 | 16 | -1
O=C(CN1CCCCC1)Nc1ccc(N2CCCCCC2)cc1 | i | 1 | 2 | 111 | 13 | 72*
Cc1cc(=O)[nH]c(N=N/C(=N/Nc2ccccc2C)c2ccccc2)n1 | i | 2 | 0 | 99 | 60* | -3
COc1ccc(NC(=O)CCc2nc3ccccc3c(=O)[nH]2)cc1S(=O)(=O)N1CCCCC1 | i | 6 | -13 | . | 93* | 0
CC(C)c1ccc(N(C(=O)CNC(=O)c2ccco2)C(C(=O)NC2CCCC2)c2cccnc2)cc1 (centres undefined) | i | 14 | 2 | . | 0 | -1

Screening results deposited in PubChem by several laboratories.
